Measurements: article PMC6839450 (ACS chemical biology, 2015)

What was measured:
Assay in all cases: Cell viability
Details in all cases: Ac-peptide, up to 20 μM, 24 h, CellTiter-Glo
OCI-AML3 cells = format: cell-based
Summary of the method: (§1)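 Cells in OptiMEM with penicillin/streptomycin: MEFs (wild-type or Bax−/−Bak−/−) at 2.5 × 10^3 per well, adhered overnight and washed; OCI-AML3 at 1 × 10^4 per well. Serial dilutions of peptide from a 10 mM DMSO stock, or vehicle, were applied for 2 h at 37 °C serum-free, then FBS was added to 10%. CellTiter-Glo luminescence was read 24 h post-treatment.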

wild-type MEFs = format: cell-based, mouse
Summary of the method: as §1

Bax−/−Bak−/− (DKO) MEFs = format: cell-based, mouse
Summary of the method: as §1

BIM BH3_2: unmodified BIM BH3 domain peptide, amino acids 145–164; N-terminal cap depends on the assay
no effect: Effect on viability of OCI-AML3 cells (in words) (OCI-AML3 cells) | Effect on viability of wild-type MEFs (in words) (wild-type MEFs) | Effect on viability of Bax−/−Bak−/− (DKO) MEFs (in words) (Bax−/−Bak−/− (DKO) MEFs)
